Experimental data as given in ChEMBL document CHEMBL5705901, “Exploiting selective BCL-2 family inhibitors to dissect cell survival dependencies and define improved strategies for cancer therapy” (Sci Transl Med, 2015).
Activity calls are given as the source filed them. The rule behind the calls is not given here.

How the values were obtained:
[1] = test system: EBC-1; assay: Antitumor activity against human EBC-1 cells xenografted in po dosed SCID-bg mouse assessed as maximum tumor growth inhibition relative to control; type: functional
[2] = test system: NCI-H1650; assay: Antitumor activity against human NCI-H1650 cells xenografted in SCID-bg mouse assessed as tumor growth delay at 25 mg/kg, po administered daily for 14 days relative to control; type: functional; conditions: time 14 day
Outline: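 NCI-H1650 NSCLC xenografts, ten mice per group. Arms: vehicle; docetaxel iv once at 7.5 mg/kg; oral agent daily for 14 days at 25 mg/kg; and the two combined. TGImax = 100(1 − Tv/Cv) from mean volumes. TGD = 100(T/C − 1) from median times to reach 1 cm3.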

[3] = test system: OVCAR-5; assay: Synergistic antitumor activity against human OVCAR-5 cells xenografted in po dosed SCID mouse assessed as tumor growth delay in presence of docetaxel relative to control; type: functional
Outline: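 Xenografts dosed with oral inhibitor plus intravenous docetaxel. TGImax = 100(1 − Tv/Cv), from mean treated and control tumor volumes; TGD = 100(T/C − 1), from median times to reach 1 cm3. Group size 5 mice (NCI-H747, A549-FP3, EBC-1, OVCAR-5), 8 (NCI-H358), 10 (NCI-H1650).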

[4] = Toxicity in po dosed SCID mouse assessed as body weight loss relative to control; type: organism-based; conditions: in vivo
[5] = test system: MOLT-4; assay: Antitumor activity against human MOLT-4 cells xenografted in SCID-bg mouse assessed as tumor regression at 25 mg/kg, po administered twice a day for 14 days; type: functional, organism-based; conditions: time 14.0 day
Outline: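 Mice bearing Molt-4 T-ALL xenografts, dosed alongside a vehicle control group. Each point on the growth curve is the mean volume of 10 tumours, with SD.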

[6] = test system: NCI-H196; assay: Synergistic antiproliferative activity against 5 times passaged human NCI-H1963 cells xenografted in mouse assessed as reduction in tumor volume at 25 mg/kg, po co-administered with venetoclax twice a day for 14 days; type: functional, organism-based; conditions: time 14.0 day
[7] = Toxicity in po dosed SCID-bg mouse assessed as tolerance; type: organism-based; conditions: in vivo
[8] = test system: MDA-MB-231; assay: Synergistic antitumor activity against LC3 positive human MDA-MB-231 cells xenografted in SCID mouse assessed as tumor growth delay at 25 mg/kg, po coadministered with docetaxel once daily for 14 days relative to control; type: functional; conditions: time 14 day
Outline: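 MDA-MB-231 LC3 metastatic breast cancer xenograft, 10 mice per group, with a vehicle control. Dosing: oral agent 25 mg/kg daily for 14 days; docetaxel 7.5 mg/kg iv once; combination gives both regimens. Mean tumor volumes tracked. TGImax = 100(1 − Tv/Cv) from mean treated vs control volumes. TGD = 100(T/C − 1) from median times to reach 1 cm3.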

[9] = test system: MOLM-13; assay: Antiproliferative activity against human MOLM-13 assessed as reduction in cell viability incubated for 48 hrs by CellTiter-Glo cell vaibility assay; type: functional, cell-based; conditions: MOLM-13, 48 h
Outline: (§1)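 Tumour cell lines (SCLC panel and AML panel) exposed to increasing concentrations for 48 hours, then cell viability measured. Cell-killing EC50 taken from the concentration-response.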

[10] = test system: ML-2; assay: Antiproliferative activity against human ML-2 assessed as reduction in cell viability incubated for 48 hrs by CellTiter-Glo cell vaibility assay; type: functional, cell-based; conditions: ML-2, 48 h; outline: as §1
[11] = Antiproliferative activity against human PL-21 assessed as reduction in cell viability incubated for 48 hrs by CellTiter-Glo cell vaibility assay; type: functional, cell-based; conditions: PL-21, 48 h; outline: as §1
[12] = test system: OCI-AML2; assay: Antiproliferative activity against human OCI-AML2 assessed as reduction in cell viability incubated for 48 hrs by CellTiter-Glo cell vaibility assay; type: functional, cell-based; conditions: OCI-AML2, 48 h; outline: as §1
[13] = test system: NCI-H187; assay: Antiproliferative activity against human NCI-H187 assessed as reduction in cell viability incubated for 48 hrs by CellTiter-Glo cell vaibility assay; type: functional, cell-based; conditions: NCI-H187, 48 h; outline: as §1
[14] = test system: NCI-H446; assay: Antiproliferative activity against human NCI-H446 assessed as reduction in cell viability incubated for 48 hrs by CellTiter-Glo cell vaibility assay; type: functional, cell-based; conditions: NCI-H446, 48 h; outline: as §1
[15] = test system: HCC1395; assay: Induction of apoptosis in human HCC1395 cells assessed as accumulation of cells with sub-G0-G1 DNA content at 1 uM incubated for 48 hrs in presence of docetaxel by flow cytometric analysis; type: functional, cell-based
[16] = test system: OCI-AML-3; assay: Antiproliferative activity against human OCI-AML-3 assessed as reduction in cell viability incubated for 48 hrs by CellTiter-Glo cell vaibility assay; type: functional, cell-based; conditions: OCI-AML-3, 48 h; outline: as §1
[17] = Antiproliferative activity against human OCI-M1 assessed as reduction in cell viability incubated for 48 hrs by CellTiter-Glo cell vaibility assay; type: functional, cell-based; conditions: OCI-M1, 48 h; outline: as §1
[18] = test system: HEL; assay: Antiproliferative activity against human HEL harboring JAK2 V617F mutant assessed as reduction in cell viability incubated for 48 hrs by CellTiter-Glo cell vaibility assay; type: functional, cell-based; outline: as §1
[19] = test system: HL-60; assay: Antiproliferative activity against human HL-60 assessed as reduction in cell viability incubated for 48 hrs by CellTiter-Glo cell vaibility assay; type: functional, cell-based; conditions: HL-60, 48 h; outline: as §1
[20] = test system: NCI-H69; assay: Antiproliferative activity against human NCI-H69 assessed as reduction in cell viability incubated for 48 hrs by CellTiter-Glo cell vaibility assay; type: functional, cell-based; conditions: NCI-H69, 48 h; outline: as §1
[21] = test system: HCC1806; assay: Induction of apoptosis in human HCC1806 cells assessed as accumulation of cells with sub-G0-G1 DNA content at 1 uM incubated for 48 hrs in presence of docetaxel by flow cytometric analysis; type: functional, cell-based
[22] = test system: OCI-AML-5; assay: Antiproliferative activity against human OCI-AML5 assessed as reduction in cell viability incubated for 48 hrs by CellTiter-Glo cell vaibility assay; type: functional, cell-based; conditions: OCI-AML-5, 48 h; outline: as §1
[23] = test system: SK-BR-3; assay: Synergistic antiproliferative activity against human SK-BR-3 cells assessed as reduction in cell viability by measuring bliss sum score incubated for 72 hrs in presence of docetaxel by CellTiter-Glo cell vaibility assay; type: functional
[24] = test system: SK-MES-1; assay: Synergistic antiproliferative activity against human SK-MES-1 cells assessed as reduction in cell viability by measuring bliss sum score incubated for 72 hrs in presence of docetaxel by CellTiter-Glo cell vaibility assay; type: functional
[25] = test system: DU-4475; assay: Synergistic antiproliferative activity against human DU-4475 cells assessed as reduction in cell viability by measuring bliss sum score incubated for 72 hrs in presence of docetaxel by CellTiter-Glo cell vaibility assay; type: functional
[26] = test system: MEF; assay: Cytotoxicity against Mcl-1 knockout MEF cells assessed as reduction in cell viability incubated for 48 hrs by CellTiter-Glo cell vaibility assay; type: toxicity, cell-based; conditions: mouse
[27] = test system: NCI-H1299; assay: Synergistic antiproliferative activity against human NCI-H1299 cells assessed as reduction in cell viability by measuring bliss sum score incubated for 72 hrs in presence of docetaxel by CellTiter-Glo cell vaibility assay; type: functional
[28] = test system: BT-549; assay: Synergistic antiproliferative activity against human BT-549 cells assessed as reduction in cell viability by measuring bliss sum score incubated for 72 hrs in presence of docetaxel by CellTiter-Glo cell vaibility assay; type: functional
[29] = test system: NCI-H23; assay: Synergistic antiproliferative activity against human NCI-H23 cells assessed as reduction in cell viability by measuring bliss sum score incubated for 72 hrs in presence of docetaxel by CellTiter-Glo cell vaibility assay; type: functional

Structure (SMILES)	EC50 [9]	EC50 [10]	EC50 [11]	EC50 [12]	EC50 [13]	EC50 [14]	EC50 [16]	EC50 [17]	EC50 [18]	EC50 [19]	EC50 [20]	EC50 [22]	further results
Cc1c(-c2ccc(N3CCc4cccc(C(=O)Nc5nc6ccccc6s5)c4C3)nc2C(=O)O)cnn1CC12CC3CC(CC(C3)C1)C2	–	–	–	–	–	–	–	–	–	–	–	–	TGI [1]: 52%; Activity [2]: 33%; Activity [3]: 85%; Activity [4]: < 9%; Activity [5]: Active; Activity [6]: Active; Activity [7]: Non-Toxic; Activity [8]: 141%
CC1(C)CCC(c2ccc(Cl)cc2)=C(CN2CCN(c3ccc(C(=O)NS(=O)(=O)c4ccc(N[C@H](CCN5CCOCC5)CSc5ccccc5)c(S(=O)(=O)C(F)(F)F)c4)cc3)CC2)C1 [NAVITOCLAX]	30 nM	50 nM	190 nM	11 nM	37 nM	850 nM	> 5000 nM	410 nM	70 nM	40 nM	180 nM	180 nM	Activity [15]: Active; Activity [21]: Active
CN(C)CC#Cc1ccc(OCCCc2sc(N3CCc4cccc(C(=O)Nc5nc6ccccc6s5)c4C3)nc2C(=O)O)c(F)c1 [A-1155463]	> 5000 nM	> 5000 nM	> 5000 nM	> 5000 nM	180 nM	200 nM	> 5000 nM	230 nM	120 nM	> 5000 nM	3200 nM	> 5000 nM	Activity_index [23]: 101; Activity_index [24]: 152; Activity_index [25]: 229; Activity [26]: Toxic; Activity_index [27]: 302; Activity_index [28]: 117; Activity_index [29]: 97
